The values below come from ChEMBL document CHEMBL4619773, “Chemoreactive-Inspired Discovery of Influenza A Virus Dual Inhibitor to Block Hemagglutinin-Mediated Adsorption and Membrane Fusion” (J Med Chem, 2020).

Active and inactive are the calls of the source. No cut-off for these calls is given here.

Data set [1] can be described thus: AUC (0 to t) in mouse at 0.5 mg/kg, iv administered as single dose. In kind it is ADME, organism-based. The settings on record: in vivo. In short, it runs like this:
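Male Kunming mice (20-25 g) and male Sprague Dawley rats (180-220 g) were fasted 12 h before dosing. Oral dosing was by gavage as a suspension in 0.5% sodium carboxymethyl cellulose; iv dosing was via tail vein in PEG400. Serial plasma samples were taken to 24 h, protein-precipitated with acetonitrile plus N-CH3 internal standard, and quantified by LC-MS/MS (n=3). Bioavailability = AUCoral/AUCiv.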

Data set [2] can be described thus: Cumulative drug excretion in mouse feces at 5 mg/kg, po administered as single dose measured after 72 hrs. In kind it is ADME, organism-based. The settings on record: faeces, read-out: Drug excretion. The essentials:
(§1)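 Single oral (gavage, 0.5% CMC-Na) or iv (tail vein, PEG400) dosing was given to male Kunming mice or Sprague Dawley rats held in metabolic cages. Urine and feces were collected at intervals to 72 h. Feces were dried, ground and homogenized in water (1:9 w/v). Samples were precipitated with acetonitrile containing internal standard and analysed by LC-MS/MS.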

A short description of data set [3]: Cumulative drug excretion in mouse feces at 0.5 mg/kg, iv administered as single dose measured after 72 hrs. The settings on record: faeces, read-out: Drug excretion. Format: ADME, organism-based. The essentials: as §1
Data set [4] concerns Influenza A virus H3N2. As to the kind of experiment: Antiviral activity against Influenza A virus H3N2 (A/swine/Minnesota/02719/2009) infected in MDCK cells by HA assay. Format: functional, organism-based. In short, it runs like this: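 MDCK cells were infected at high moi (≈3.0 PFU/cell). Virus-containing supernatants were serially diluted 2-fold and mixed with an equal volume of 1% chicken red blood cells. After 60 min at 4 °C, wells were scored for button sedimentation versus opaque agglutination to give titers.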

Data set [5] relates to Influenza A virus. As to the kind of experiment: Antiviral activity against Influenza A virus Virginia/ATCC1/2009 infected in MDCK cells incubated for 3 days by crystal violet staining based plaque assay. Format: functional, organism-based. The settings on record: Virginia/ATCC1/2009, MDCK, 72 h. The essentials:
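Confluent MDCK monolayers were exposed to 10-fold serial virus dilutions for 1 h at 37 °C, then washed. The overlay was DMEM with 1.5% agarose, 0.02% DEAE-dextran and 1 µg/ml TPCK-trypsin. After 3 days at 37 °C in 5% CO2, cells were fixed with 0.05% glutaraldehyde, stained with 1% crystal violet in 20% ethanol, and plaques were counted.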

A short description of data set [6]: Toxicity in Influenza A virus (A/Puerto Rico/8/1934(H1N1)) infected Kunming mouse assessed as induction of body weight loss at 5 to 10 mg/kg/day, po starting 4 hrs after viral challenge and continued for 7 days by plaque assay. In kind it is organism-based. The following applies: in vivo.
Data set [7] has as its system Influenza A virus. As to the kind of experiment: Antiviral activity against Influenza A virus (A/Puerto Rico/8/1934(H1N1)) infected in Kunming mouse assessed as decrease in lung TNFalpha level at 20 to 40 ug/day dosed intranasally starting 4 hrs after viral challenge and continued for 4 days by ELISA. Format: functional, organism-based. In short, it runs like this:
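Four-week-old female Kunming mice received PR8 intranasally (500 PFU/mouse in 40 µL PBS) and were then dosed once daily orally or intranasally. Lungs were collected on day 4, and TNF-α and IL-6 in lung tissue were measured by ELISA.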

Data set [8] in a line: Toxicity in Kunming mouse assessed as effect on creatine kinase level at 5 to 10 mg/kg/day, po for 7 days. Format: organism-based. The following applies: in vivo, 168 h. The essentials: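 Male Kunming mice (20–25 g) received compound orally at 5 or 10 mg/kg/day, suspended in 0.5% sodium carboxymethyl cellulose, once daily for 7 days; controls received vehicle. Serum was collected under isoflurane 24 h after the last dose. AST, ALT, CR, BUN, LDH, CK and CK-MB were measured with commercial kits.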

Data set [9] has as its target Hemagglutinin (Influenza A virus (A/Puerto Rico/8/1934(H1N1)), UniProt P03452). As to the kind of experiment: Binding affinity to Influenza A virus (A/Puerto Rico/8/1934(H1N1)) Hemagglutinin at 1.5625 to 50 uM by SPR assay. The settings on record: read-out: Kd. The essentials:
(§2)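 HA protein was immobilized on CM5 chips. Compound (50, […], 12.5, 6.25, 3.125, 1.5625 µM) was injected for 2 min, followed by a 10-min PBST wash and regeneration with 2 mM NaOH for 30 s. Runs were at 25 °C with 2 µl/s flow, using a blank HA-free reference channel. KD was obtained from kinetic fitting.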

Data set [10] shares this target. In words: Binding affinity to Influenza A virus (A/California/04/2009(H1N1)) Hemagglutinin at 1.5625 to 50 uM by SPR assay. The essentials:
as §2
Background: SPR reads the build-up and loss of mass on a sensor chip optically.

The nature of data set [11]: Binding affinity to Influenza A virus (A/Aichi/2/1968(H3N2)) Hemagglutinin at 1.5625 to 50 uM by SPR assay. In short, it runs like this:
as §2

In data set [12] the test system is Influenza A virus. As to the kind of experiment: Antiviral activity against Influenza A virus (A/Puerto Rico/8/1934(H1N1)) infected in human A549 cells assessed as reduction in endocytosis and nuclear import of viral RNP by measuring green fluorescence of NP protein in both cytoplasm and nucleus at 25 ug/ml during early infection stage (0 to 2 hrs post infection) by indirect immunofluorescence assay. Format: functional, organism-based. The essentials: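 PR8 virus was pretreated with or without 25 µg/ml compound for 1 h at 37 °C before infection. After adsorption, compound- or DMSO-containing medium was added. At 2 h p.i. cells were fixed (4% PFA), permeabilized (0.5% Triton X-100) and blocked (2% BSA). They were stained with anti-NP antibody, FITC secondary antibody and DAPI, then imaged by confocal microscopy.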

Chain of Hemagglutinin (Influenza A virus (A/Puerto Rico/8/1934(H1N1)), UniProt P03452) (P03452 whole entry): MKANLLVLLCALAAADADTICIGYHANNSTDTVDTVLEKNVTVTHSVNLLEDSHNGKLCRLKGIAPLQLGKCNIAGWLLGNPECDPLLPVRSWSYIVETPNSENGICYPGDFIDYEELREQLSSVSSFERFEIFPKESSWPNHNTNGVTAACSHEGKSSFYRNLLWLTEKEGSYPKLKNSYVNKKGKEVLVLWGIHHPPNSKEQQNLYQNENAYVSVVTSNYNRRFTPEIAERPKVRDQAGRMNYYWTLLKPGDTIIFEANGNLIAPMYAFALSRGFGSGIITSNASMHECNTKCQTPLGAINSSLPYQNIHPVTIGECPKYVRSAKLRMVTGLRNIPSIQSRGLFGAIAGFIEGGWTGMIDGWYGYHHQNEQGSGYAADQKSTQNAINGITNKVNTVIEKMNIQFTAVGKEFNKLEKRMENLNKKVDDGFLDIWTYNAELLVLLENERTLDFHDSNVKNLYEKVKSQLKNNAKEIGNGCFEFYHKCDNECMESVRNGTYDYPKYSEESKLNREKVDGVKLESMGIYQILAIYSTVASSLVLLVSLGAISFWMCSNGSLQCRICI

Consider `CC(=O)c1cc(C)c(O)c(Cc2[nH]c3ccccc3c2Cc2c(O)c(C)cc(C(C)=O)c2O)c1O`, for which, in data set [1], the AUC(0-t) (as a rule, the area under the concentration-time curve up to a stated or last time point) was determined as 269 ng·h/mL. The values for the dose excreted at 72 h in data set [2] and in [3] were 38.4% and 29.1%, respectively. Further, the Activity entry in [4] was “Dose-dependent effect”; in data set [6], “Non-Toxic”; in [8] it was “Non-Toxic”. Further, the IC50 (usually the point on the concentration scale where inhibition reaches its midpoint) in data set [5] is less than 13 µg/mL. Further, the result in data set [7] and in data set [12] was Active. Moreover, the Kd (commonly the free concentration of one partner at which half of the binding sites on the other are occupied at equilibrium, for simple one-to-one binding) in data set [9] stood at 6.3 µM; in [10], 6.9 µM; in [11], 7.3 µM.
